What was measured:
[1] = test system: Human immunodeficiency virus 2; experiment: Antiviral activity against HIV 2 subtype A clinical isolate expressing 10I-40D-43I-70K-82F-84V-85L-89V-90M-91T/L-98N/K protease gene sequence from HIV2 infected patient plasma and PBMC obtained at T1 during compound treatment measured after 13 months; type: functional, organism-based; settings: Human immunodeficiency virus 2, subtype A
Summary of the method: (§1)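 Virus isolated by PBMC coculture from patient samples taken before (T0) or during (T1, T2) protease inhibitor exposure, with protease genes sequenced from plasma and PBMC isolates. Susceptibility was tested in the ANRS PBMC assay, and the 50% inhibitory concentration (IC50) was reported.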

[2] = test system: Human immunodeficiency virus 2; experiment: Antiviral activity against Human immunodeficiency virus type 2 (ISOLATE ROD) after 13 months; type: functional, organism-based; settings: Human immunodeficiency virus 2, ISOLATE ROD
Summary of the method: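 Reference strain ROD was tested in the ANRS PBMC assay alongside the clinical isolates, and the 50% inhibitory concentration (IC50) was reported.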

[3] = test system: Human immunodeficiency virus 2; experiment: Antiviral activity against HIV 2 subtype B clinical isolate expressing 12Q-14R-17G/D-19P-61N-62I-92A protease gene sequence from HIV2 infected patient plasma and PBMC obtained before compound treatment measured after 13 months; type: functional, organism-based; settings: Human immunodeficiency virus 2, subtype B\r\n; summary of the method: as §1
[4] = test system: Human immunodeficiency virus 2; experiment: Antiviral activity against HIV 2 subtype B clinical isolate expressing 12T-14Y-19P-40N-41D-61N-62I-96S-99L protease gene sequence from HIV2 infected patient plasma and PBMC obtained before compound treatment measured after 13 months; type: functional, organism-based; settings: Human immunodeficiency virus 2, subtype B\r\n; summary of the method: as §1
[5] = test system: Human immunodeficiency virus 2; experiment: Antiviral activity against HIV 2 subtype A clinical isolate expressing 14H-40D-70K-72R/K-91T/S protease gene sequence from HIV2 infected patient plasma and PBMC obtained before compound treatment measured after 13 months; type: functional, organism-based; settings: Human immunodeficiency virus 2, subtype A; summary of the method: as §1
[6] = test system: Human immunodeficiency virus 2; experiment: Antiviral activity against HIV 2 subtype A clinical isolate expressing 10I-17D-40D-43I-45K/R-46V-54M-64I/V-69K/R-71V/I-90M protease gene sequence from HIV2 infected patient plasma and PBMC obtained at T1 during compound treatment measured after 13 months; type: functional, organism-based; settings: Human immunodeficiency virus 2, subtype A; summary of the method: as §1
[7] = test system: Human immunodeficiency virus 2; experiment: Antiviral activity against HIV 2 subtype A clinical isolate expressing 14H-17D-43T-68N/D protease gene sequence from HIV2 infected patient plasma and PBMC obtained before compound treatment measured after 13 months; type: functional, organism-based; settings: Human immunodeficiency virus 2, subtype A; summary of the method: as §1
[8] = test system: Human immunodeficiency virus 2; experiment: Antiviral activity against HIV 2 subtype A clinical isolate expressing 10I-17D-40D-43I-46V-66V/A-70R/K protease gene sequence from HIV2 infected patient plasma and PBMC obtained before compound treatment measured after 13 months; type: functional, organism-based; settings: Human immunodeficiency virus 2, subtype A; summary of the method: as §1
[9] = test system: Human immunodeficiency virus 2; experiment: Antiviral activity against HIV 2 subtype H expressing 10I-34E-40P-41Y-60H-63N-70T-73G-82F-89L-92E protease gene sequence from HIV2 infected patient plasma and PBMC obtained at T1 during compound treatment measured after 13 months; type: functional, organism-based; settings: Human immunodeficiency virus 2, subtype H; summary of the method: as §1
[10] = test system: Human immunodeficiency virus 2; experiment: Antiviral activity against HIV 2 subtype B clinical isolate expressing 14Y-19P-33I-61N-71I-75M-84V-90M protease gene sequence from HIV2 infected patient plasma and PBMC obtained at T1 during compound treatment measured after 13 months; type: functional, organism-based; settings: Human immunodeficiency virus 2, subtype B\r\n; summary of the method: as §1
[11] = test system: Human immunodeficiency virus 2; experiment: Antiviral activity against HIV 2 subtype B clinical isolate expressing 14Y-19P-61N-64V-71I-90M-95I protease gene sequence from HIV2 infected patient plasma and PBMC obtained at T2 during compound treatment measured after 3 months; type: functional, organism-based; settings: Human immunodeficiency virus 2, subtype B\r\n; summary of the method: as §1
[12] = test system: Human immunodeficiency virus 2; experiment: Antiviral activity against HIV 2 subtype H expressing 10I-40P-41Y-60H-63N-70T-73G-89L-92E protease gene sequence from HIV2 infected patient plasma and PBMC obtained before compound treatment measured after 13 months; type: functional, organism-based; settings: Human immunodeficiency virus 2, subtype H; summary of the method: as §1
[13] = test system: Human immunodeficiency virus 2; experiment: Antiviral activity against HIV 2 subtype A clinical isolate expressing 10V/I-40D-43I-56V-70K-82F-84V-89V-90M protease gene sequence from HIV2 infected patient plasma and PBMC obtained at T2 during compound treatment measured after 3 months; type: functional, organism-based; settings: Human immunodeficiency virus 2, subtype A; summary of the method: as §1
[14] = (§2) Antiviral activity against Human immunodeficiency virus type 1 (BRU ISOLATE) after […]; type: functional; settings: Human immunodeficiency virus 1
[15] = test system: Human immunodeficiency virus type 1 (BRU ISOLATE); experiment: as §2; type: functional
[16] = test system: Human immunodeficiency virus 2; experiment: Antiviral activity against HIV 2 subtype A clinical isolate expressing 5L/F-14Y/H-17G/D-43T-54I/M-62V/A-70R/K-71I protease gene sequence from HIV2 infected patient plasma and PBMC obtained at T1 during compound treatment measured after 13 months; type: functional, organism-based; settings: Human immunodeficiency virus 2, subtype A; summary of the method: as §1
[17] = test system: Human immunodeficiency virus 2; experiment: Antiviral activity against HIV 2 subtype B clinical isolate expressing 14Y-61N-99L protease gene sequence from HIV2 infected patient plasma and PBMC obtained before compound treatment measured after 13 months; type: functional, organism-based; settings: Human immunodeficiency virus 2, subtype B\r\n; summary of the method: as §1
[18] = test system: Human immunodeficiency virus 2; experiment: Antiviral activity against HIV 2 subtype A clinical isolate expressing 14H-60K/N-65E protease gene sequence from HIV2 infected patient plasma and PBMC obtained before compound treatment measured after 13 months; type: functional, organism-based; settings: Human immunodeficiency virus 2, subtype A; summary of the method: as §1
[19] = test system: Human immunodeficiency virus 2; experiment: Antiviral activity against HIV 2 subtype A clinical isolate expressing 54M-65E-71I-74N-90M protease gene sequence from HIV2 infected patient plasma and PBMC obtained at T1 during compound treatment measured after 13 months; type: functional, organism-based; settings: Human immunodeficiency virus 2, subtype A; summary of the method: as §1

SMILES: CC(C)CN(C[C@@H](O)[C@H](Cc1ccccc1)NC(=O)O[C@H]1CCOC1)S(=O)(=O)c1ccc(N)cc1 [AMPRENAVIR]
- IC50 [1]: 12 µM
- IC90 [1]: 96 µM
- IC50 [2]: 0.6 µM
- IC90 [2]: 4.6 µM
- IC50 [3]: 0.4 µM
- IC90 [3]: 2.8 µM
- IC50 [4]: 0.4 µM
- IC90 [4]: 2.4 µM
- IC50 [5]: 0.3 µM
- IC90 [5]: 1.6 µM
- IC50 [6]: 9.5 µM
- IC90 [6]: 31 µM
- IC50 [7]: 0.6 µM
- IC90 [7]: 3.8 µM
- IC50 [8]: 0.4 µM
- IC90 [8]: 3.5 µM
- IC50 [9]: 10 µM
- IC90 [9]: 82 µM
- IC50 [10]: 14 µM
- IC90 [10]: 110 µM
- IC50 [11]: 17 µM
- IC90 [11]: 140 µM
- IC50 [12]: 0.9 µM
- IC90 [12]: 2.7 µM
- IC50 [13]: 12 µM
- IC90 [13]: 95 µM
- IC50 [14]: 0.02 µM
- IC90 [15]: 0.2 µM
- IC50 [16]: 4.4 µM
- IC90 [16]: 13 µM
- IC50 [17]: 0.6 µM
- IC90 [17]: 4.6 µM
- IC50 [18]: 0.9 µM
- IC90 [18]: 6.8 µM
- IC50 [19]: 4 µM
- IC90 [19]: 60 µM

From ChEMBL document CHEMBL1255304, “In vitro phenotypic susceptibility of human immunodeficiency virus type 2 clinical isolates to protease inhibitors” (Antimicrob Agents Chemother, 2008)
